ChEMBL document CHEMBL1909507, “Substituted phenyl 4-(2-oxoimidazolidin-1-yl)benzenesulfonamides as antimitotics. Antiproliferative, antiangiogenic and antitumoral activity, and quantitative structure-activity relationships” (Eur J Med Chem, 2011)
Activity calls are given as the source filed them. The rule behind the calls is not given here.

Experiments:
[1] = system: MDA-MB-231; assay: Displacement of N,N'-ethylenebis(iodoacetamide) from beta-tubulin colchicine-binding site in human MDA-MB-231 cells at 1000 times IC50 preincubated for 2 hrs before N,N'-ethylenebis(iodoacetamide) addition measured after 1.5 hrs by chemiluminescence assay; type: cell-based
In short: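 EBI (100, final) was added for 1.5 h at 37 °C with drug present; control was 0.5% DMSO. Sonicated lysates (20 µg protein) were run on 10% SDS-PAGE and blotted with anti-β-tubulin TUB 2.1. The β-tubulin–EBI adduct was scored by ECL.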

[2] = system: M21; assay: Cell cycle arrest in human M21 cells assessed as accumulation at G2/M phase at 5 times IC50 after 24 hrs using propidium iodide staining by flow cytometric analysis (reference value: 9%); type: functional
In short: (§1)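 Cells were trypsinized, fixed in ice-cold ethanol, treated with RNase, and stained with propidium iodide (1 mg/mL stock) for 1 h on ice. Cell-cycle distribution was measured by flow cytometry.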

[3] = system: M21; assay: Cell cycle arrest in human M21 cells assessed as accumulation at G0/G1 phase at 5 times IC50 after 24 hrs using propidium iodide staining by flow cytometric analysis (reference value: 61%); type: functional; in short: as §1
[4] = Toxicity against fertilized chicken embryo assessed as mortality at 3 ug, iv by CAM assay; type: organism-based, Gallus gallus; settings: in vivo, read-out: Activity
In short: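 HT-1080 fibrosarcoma cells (3.5 × 10⁵ cells/egg) grafted onto the chorioallantoic membrane of fertilized chicken eggs (10 days preincubation). On day 11, drug in DMSO diluted into excipient (ethanol:cremophor:PBS 6.25:6.25:87.5) given iv at 3 µg per egg. Chick mortality recorded over 7-day tumor growth period. Untreated eggs as negative controls and for normalization. Cumulative results from two independent experiments, 10–12 eggs each.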

[5] = system: HT-1080; assay: Antiangiogenic activity in human HT1080 cells xenografted in chicken chorioallantoic membrane assessed as vascular disruption at 1 to 3 ug, iv measured on day 17 by CAM assay; type: functional
[6] = system: HT-1080; assay: Antitumor activity against human HT1080 cells xenografted in chicken chorioallantoic membrane assessed as inhibition of tumor growth at 1 to 3 ug, iv measured on day 17 by CAM assay; type: functional
In short: (§2)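 Fertilized chicken eggs were incubated 10 days, then 3.5 × 10⁵ HT-1080 cells/egg were applied to the exposed chorioallantoic membrane. On day 11, drug was given iv in DMSO diluted in excipient (ethanol:cremophor:PBS 6.25:6.25:87.5). Read-out was tumor wet weight as % of untreated eggs, plus chick mortality. Data were pooled from two independent experiments of 10–12 eggs each.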

[7] = system: M21; assay: Disruption of cytoskeleton microtubule structure of human M21 cells at 5 times IC50 after 16 hrs by indirect immunofluorescence assay; type: functional, cell-based
In short: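 Cells were fixed in 3.7% formaldehyde, permeabilized with saponin, and stained with anti-β-tubulin TUB 2.1, Alexa-488 anti-mouse secondary and DAPI. Fluorescence microscopy was used for imaging.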

[8] = system: M21; assay: Cell cycle arrest in human M21 cells assessed as accumulation at S phase at 5 times IC50 after 24 hrs using propidium iodide staining by flow cytometric analysis (reference value: 30%); type: functional; in short: as §1
[9] = system: L1210; assay: Antiproliferative activity against mouse L1210 after 48 hrs by SRB assay; type: functional, cell-based; settings: L1210, 48 h
[10] = system: M21; assay: Antiproliferative activity against human M21 cells after 48 hrs by SRB assay; type: functional, cell-based; settings: M21, 48 h
In short: (§3)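 Adherent cells were seeded per line (e.g. HT-29 5000, M21 3500, MCF7 7500, CHO and CHO-VV 3-2 and CHO-TAX 5-6 1000 cells/well) and grown 24 h at 37 °C, 5% CO₂. DMSO-solubilized drug was diluted in medium and added at 1000–0.98 nM for 48 h. Cells were fixed with cold 10% TCA and stained with 0.1% sulforhodamine B, with absorbance read at 530–565 nm.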

[11] = system: CHO-TAX 5-6; assay: Antiproliferative activity against paclitaxel-resistant CHO-TAX 5-6 cells after 48 hrs by SRB assay; type: functional, cell-based; settings: Cricetulus griseus, CHO-TAX 5-6, 48 h; in short: as §3
[12] = system: CCRF-CEM; assay: Ratio of IC50 for human multidrug-resistant CEM/VLB cells to IC50 for human CEM cells; type: functional
In short: (§4)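 Each ratio is the IC50 in the resistant line divided by the IC50 in its parental line (CHO for CHO-TAX 5-6 and CHO-VV 3-2; CEM for CEM-VLB).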

[13] = system: CHO-VV 3-2; assay: Antiproliferative activity against colchicine and vinblastine-resistant CHO-VV 3-2 cells after 48 hrs by SRB assay; type: functional, cell-based; settings: Cricetulus griseus, CHO-VV 3-2, 48 h; in short: as §3
[14] = system: MDA-MB-231; assay: Antiproliferative activity against human MDA-MB-231 after 48 hrs by SRB assay; type: functional, cell-based; settings: MDA-MB-231, 48 h
[15] = system: K562; assay: Antiproliferative activity against human K562 after 48 hrs by SRB assay; type: functional, cell-based; settings: K562, 48 h
[16] = Antiproliferative activity against mouse B16F0 after 48 hrs by SRB assay
[17] = system: CHO-TAX 5-6; assay: Ratio of IC50 for paclitaxel-resistant CHO-TAX 5-6 cells to IC50 for CHO cells; type: functional, Cricetulus griseus; in short: as §4
[18] = system: HT-29; assay: Antiproliferative activity against human HT-29 cells after 48 hrs by SRB assay; type: functional, cell-based; settings: HT-29, 48 h; in short: as §3
[19] = system: SK-OV-3; assay: Antiproliferative activity against human SKOV3 after 48 hrs by SRB assay; type: functional, cell-based; settings: SK-OV-3, 48 h; in short: as §3
[20] = system: CHO; assay: Antiproliferative activity against Chinese hamster CHO after 48 hrs by SRB assay; settings: Cricetulus griseus
[21] = system: CHO-VV 3-2; assay: Ratio of IC50 for colchicine and vinblastine-resistant CHO-VV 3-2 cells to IC50 for CHO cells; type: functional, Cricetulus griseus; in short: as §4
[22] = system: MCF7; assay: Antiproliferative activity against human MCF7 cells after 48 hrs by SRB assay; type: functional, cell-based; settings: MCF7, 48 h; in short: as §3
[23] = Antiproliferative activity against human multidrug-resistant CEM/VLB cells after 48 hrs by SRB assay; type: functional
[24] = Antiproliferative activity against mouse P388D1 after 48 hrs by SRB assay; settings: P388D1, 48 h
[25] = system: CCRF-CEM; assay: Antiproliferative activity against human CEM after 48 hrs by SRB assay; type: functional, cell-based
[26] = system: HT-1080; assay: Antitumor activity against human HT1080 cells xenografted in chicken chorioallantoic membrane assessed as inhibition of tumor growth at 3 ug, iv measured on day 17 by CAM assay; type: functional; in short: as §2
[27] = system: DU-145; assay: Antiproliferative activity against human DU145 after 48 hrs by SRB assay; type: functional, cell-based; settings: DU-145, 48 h
[28] = system: HT-1080; assay: Antiproliferative activity against human HT1080 after 48 hrs by SRB assay; type: functional, cell-based; settings: HT-1080, 48 h; in short: as §3

Structure (SMILES)	Activity [1]	Activity [2]	Activity [3]	mortality [4]	Activity [7]	Activity [8]	IC50 [9]	IC50 [10]	IC50 [11]	Ratio IC50 [12]	IC50 [13]	IC50 [14]	IC50 [15]	IC50 [16]	Ratio IC50 [17]	IC50 [18]	IC50 [19]	IC50 [20]	Ratio IC50 [21]	IC50 [22]	further results
COc1ccc(/C=C\c2cc(OC)c(OC)c(OC)c2)cc1O [COMBRETASTATIN A4]	Active	98%	2%	45%	Active	0%															Activity [5]: 48%; growth inhibition (GI) [6]: 45%
Cc1cccc(NS(=O)(=O)c2ccc(N3CCNC3=O)cc2)c1	Active	83%	1%	8%	Active	16%	180 nM	69 nM	150 nM	1.9	280 nM	1270 nM	200 nM	290 nM	0.65	110 nM	200 nM	230 nM	1.2	190 nM	IC50 [23]: 370 nM; IC50 [24]: 250 nM; IC50 [25]: 200 nM; inhibition [26]: inactive; IC50 [27]: 580 nM; IC50 [28]: 210 nM
CCc1cccc(NS(=O)(=O)c2ccc(N3CCNC3=O)cc2)c1	Active	95%	0%	11%	Active	5%	200 nM	82 nM	140 nM	2.3	250 nM	1410 nM	230 nM	270 nM	0.61	110 nM	230 nM	230 nM	1.1	130 nM	IC50 [23]: 450 nM; IC50 [24]: 250 nM; IC50 [25]: 200 nM; growth inhibition (GI) [26]: 45%; IC50 [27]: 730 nM; IC50 [28]: 200 nM
